From ChEMBL document CHEMBL5385966, “Synthesis and biological evaluation of new naphthalimide-thiourea derivatives as potent antimicrobial agents active against multidrug-resistant Staphylococcus aureus and Mycobacterium tuberculosis” (RSC Med Chem, 2024) come the findings set out here.

One test has as its system Staphylococcus aureus. As to the kind of experiment: Antibacterial activity against Staphylococcus aureus ATCC 29213 assessed as bacterial growth inhibition incubated for 16 to 18 hrs by CLSI based antibiotic susceptibility testing method. In kind it is functional. Particulars: time 16-18 hrs. The method in brief: (§1)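 Broth microdilution in cation-adjusted Mueller-Hinton broth. Compounds were tested at […], with levofloxacin as reference and medium-only controls. Plates were incubated at 37 °C for 16-18 h. MIC was the lowest concentration with no visible growth; three independent determinations, each in duplicate.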

The subject of test [1] is Mycobacterium tuberculosis. In words: Antimycobacterial activity against Mycobacterium tuberculosis H37Rv ATCC 27294 assessed as bacterial growth inhibition incubated for 7 days by resazurin dye based broth microdilution method. The format is functional. Particulars: H37Rv ATCC 27294, 168 h, time 7 day. The method in brief: (§2)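 Broth microdilution in Middlebrook 7H9 with 10% ADC-Tween-80 (0.2% glycerol, 0.05% Tween-80), inoculum ~10⁶ cfu/mL. Compounds came from 10 mg/mL DMSO stocks and were tested as two-fold serial dilutions at 37 °C, 7 days for M. tuberculosis H37Rv and 72 h for NTM. Growth was read visually with PrestoBlue resazurin dye; MIC was the lowest concentration preventing growth. Triplicate determinations, each in duplicate.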
For orientation: The colour change of resazurin is a common sign of viable cells or microbes.

The next test concerns Escherichia coli. In words: Antibacterial activity against Escherichia coli ATCC 25922 assessed as bacterial growth inhibition incubated for 16 to 18 hrs by CLSI based antibiotic susceptibility testing method. The format is functional, organism-based. Particulars: time 16-18 hrs. The procedure, abridged:
as §1

For another test, the system named is Klebsiella pneumoniae. As to the kind of experiment: Antibacterial activity against Klebsiella pneumoniae BAA 1705 assessed as bacterial growth inhibition incubated for 16 to 18 hrs by CLSI based antibiotic susceptibility testing method. In kind it is functional, organism-based. Conditions: time 16-18 hrs. The method in brief: as §1
A further test concerns Acinetobacter baumannii. As to the kind of experiment: Antibacterial activity against Acinetobacter baumannii BAA 1605 assessed as bacterial growth inhibition incubated for 16 to 18 hrs by CLSI based antibiotic susceptibility testing method. The format is functional, organism-based. Conditions: time 16-18 hrs. The procedure, abridged:
as §1

The subject of a further test is Pseudomonas aeruginosa. In words: Antibacterial activity against Pseudomonas aeruginosa ATCC 27853 assessed as bacterial growth inhibition incubated for 16 to 18 hrs by CLSI based antibiotic susceptibility testing method. In kind it is functional, organism-based. Conditions: time 16-18 hrs. The method in brief:
as §1

Test [2] concerns Mycobacteroides abscessus. As to the kind of experiment: Antimycobacterial activity against Mycobacterium abscessus ATCC 19977 assessed as bacterial growth inhibition incubated for 72 hrs by resazurin dye based broth microdilution method. The format is functional, organism-based. The procedure, abridged: as §2
The test system of test [3] is Mycolicibacterium fortuitum. As to the kind of experiment: Antimycobacterial activity against Mycobacterium fortuitum ATCC 6841 assessed as bacterial growth inhibition incubated for 72 hrs by resazurin dye based broth microdilution method. In kind it is functional, organism-based. The procedure, abridged:
as §2

For the next test, the system named is Mycobacteroides chelonae. In words: Antimycobacterial activity against Mycobacteroides chelonae ATCC 35752 assessed as bacterial growth inhibition incubated for 72 hrs by resazurin dye based broth microdilution method. In kind it is functional, organism-based. The procedure, abridged: as §2

Each structure is given as a SMILES string. Values after ≈ are worked out from the molar mass of the structure shown. Active and inactive are the calls of the source. The calls are words filed in the database; no cut-off is given here. Where only a bound is given, the exact number is not on record here.

Usually MIC stands for the lowest concentration that inhibits growth of the organism. For the compound `O=C1c2cccc3cccc(c23)C(=O)N1CCN1CCN(C(=S)Nc2ccc(Cl)c(Cl)c2)CC1`, the MIC (with Staphylococcus aureus; in test [1]) was over 64 µg/mL in each case. Besides, the “growth inhibition (GI)” value (in the test on Escherichia coli; with Klebsiella pneumoniae; with Acinetobacter baumannii; in the test on Pseudomonas aeruginosa; in test [2]; in test [3]) was “inactive” each time. Besides, the “growth inhibition (GI)” value with Mycobacteroides chelonae is “inactive”.
As for `COc1ccc(NC(=S)N2CCN(C(=O)CN3C(=O)c4cccc5cccc(c45)C3=O)CC2)cc1`, the MIC in the test with Staphylococcus aureus is over 64 µg/mL; in test [1], 64 µg/mL (≈ 131 µM). Also, the “growth inhibition (GI)” value (with Escherichia coli; in the test on Klebsiella pneumoniae; in the test on Acinetobacter baumannii; in the test with Pseudomonas aeruginosa; in [2]; in test [3]) was “inactive” throughout. The “growth inhibition (GI)” value in the test on Mycobacteroides chelonae is “inactive”.
For the compound `O=C1c2cccc3cccc(c23)C(=O)N1CCN1CCN(C(=S)Nc2cccc(Cl)c2)CC1`, the MIC (in the test with Staphylococcus aureus; in test [1]) was over 64 µg/mL throughout. Besides, the “growth inhibition (GI)” value (in the test with Escherichia coli; with Klebsiella pneumoniae; in the test on Acinetobacter baumannii; in the test with Pseudomonas aeruginosa; in test [2]; in test [3]) was “inactive” in each case. Further, the “growth inhibition (GI)” value in the test with Mycobacteroides chelonae was “inactive”.
For `COc1ccc(NC(=S)N2CCN(C(=O)CCN3C(=O)c4cccc5cccc(c45)C3=O)CC2)cc1`, the values for the MIC (with Staphylococcus aureus; in [1]) were over 64 µg/mL and 8 µg/mL (≈ 15.9 µM), respectively. Moreover, the “growth inhibition (GI)” value (with Escherichia coli; in the test with Klebsiella pneumoniae; in the test on Acinetobacter baumannii; with Pseudomonas aeruginosa; in test [2]; in test [3]) was “inactive” each time. The “growth inhibition (GI)” value in the test on Mycobacteroides chelonae is “inactive”.
For the compound `O=C(CCN1C(=O)c2cccc3cccc(c23)C1=O)NC1CCN(C(=S)Nc2ccc(Cl)cc2)CC1`, the MIC (in the test with Staphylococcus aureus; in test [1]) was over 64 µg/mL each time. For the same compound, the “growth inhibition (GI)” value (in the test with Escherichia coli; with Klebsiella pneumoniae; in the test with Acinetobacter baumannii; in the test with Pseudomonas aeruginosa; in test [2]; in test [3]) was “inactive” throughout. Also, the “growth inhibition (GI)” value with Mycobacteroides chelonae is “inactive”.
Consider `O=C(Nc1ccccc1)N1CCN(CCN2C(=O)c3cccc4cccc(c34)C2=O)CC1`, for which the MIC in the test on Staphylococcus aureus is 8 µg/mL (≈ 18.7 µM); in test [1], 32 µg/mL (≈ 74.7 µM). Moreover, the “growth inhibition (GI)” value (in the test with Escherichia coli; with Klebsiella pneumoniae; in the test on Acinetobacter baumannii; in the test on Pseudomonas aeruginosa; in test [2]; in test [3]) was “inactive” in each case. The “growth inhibition (GI)” value in the test on Mycobacteroides chelonae is “inactive”.
In the case of `COc1ccc(NC(=S)N2CCN(CCN3C(=O)c4cccc5cccc(c45)C3=O)CC2)cc1`, the MIC (in the test with Staphylococcus aureus; in test [1]) was over 64 µg/mL throughout. The “growth inhibition (GI)” value (in the test with Escherichia coli; in the test with Klebsiella pneumoniae; in the test with Acinetobacter baumannii; in the test on Pseudomonas aeruginosa; in test [2]; in [3]) was “inactive” each time. In addition, the “growth inhibition (GI)” value in the test with Mycobacteroides chelonae is “inactive”.
`O=C(CCN1C(=O)c2cccc3cccc(c23)C1=O)N1CCN(C(=S)Nc2ccccc2Cl)CC1`: the MIC (with Staphylococcus aureus; in [1]) was over 64 µg/mL throughout. Further, the “growth inhibition (GI)” value (in the test with Escherichia coli; with Klebsiella pneumoniae; in the test on Acinetobacter baumannii; in the test on Pseudomonas aeruginosa; in test [2]; in test [3]) was “inactive” throughout. For the same compound, the “growth inhibition (GI)” value in the test on Mycobacteroides chelonae is “inactive”.
`O=C(CCN1C(=O)c2cccc3cccc(c23)C1=O)N1CCN(C(=S)Nc2ccccc2)CC1`: the figures for the MIC (in the test on Staphylococcus aureus; in test [1]) were over 64 µg/mL and 32 µg/mL (≈ 67.7 µM), respectively. The “growth inhibition (GI)” value (in the test on Escherichia coli; in the test on Klebsiella pneumoniae; in the test on Acinetobacter baumannii; in the test with Pseudomonas aeruginosa; in test [2]; in test [3]) was “inactive” throughout. Moreover, the “growth inhibition (GI)” value in the test with Mycobacteroides chelonae was “inactive”.
As to `O=C1c2cccc3cccc(c23)C(=O)N1CCN1CCN(C(=S)NC23CC4CC(CC(C4)C2)C3)CC1`, the MIC (in the test on Staphylococcus aureus; in test [1]) was over 64 µg/mL each time. Besides, the “growth inhibition (GI)” value (with Escherichia coli; with Klebsiella pneumoniae; with Acinetobacter baumannii; in the test on Pseudomonas aeruginosa; in test [2]; in test [3]) was “inactive” in each case. Moreover, the “growth inhibition (GI)” value in the test with Mycobacteroides chelonae was “inactive”.
For `O=C(CN1C(=O)c2cccc3cccc(c23)C1=O)N1CCN(C(=S)Nc2cccc(Cl)c2)CC1`, the MIC is over 64 µg/mL with Staphylococcus aureus and 32 µg/mL (≈ 64.9 µM) in [1]. Further, the “growth inhibition (GI)” value (with Escherichia coli; in the test with Klebsiella pneumoniae; with Acinetobacter baumannii; in the test on Pseudomonas aeruginosa; in test [2]; in test [3]) was “inactive” throughout. For the same compound, the “growth inhibition (GI)” value in the test on Mycobacteroides chelonae was “inactive”.
Regarding `O=C1c2cccc3cccc(c23)C(=O)N1CCN1CCN(C(=S)Nc2ccccc2Cl)CC1`, the MIC (in the test on Staphylococcus aureus; in [1]) was over 64 µg/mL in each case. Also, the “growth inhibition (GI)” value (with Escherichia coli; in the test with Klebsiella pneumoniae; with Acinetobacter baumannii; with Pseudomonas aeruginosa; in test [2]; in [3]) was “inactive” in each case. Also, in the test on Mycobacteroides chelonae, the “growth inhibition (GI)” value was “inactive”.
On to `O=C(CCN1C(=O)c2cccc3cccc(c23)C1=O)N1CCN(C(=S)Nc2ccc(Cl)cc2)CC1`, for which the results for the MIC (in the test on Staphylococcus aureus; in test [1]) were over 64 µg/mL and 64 µg/mL (≈ 126 µM), respectively. Besides, the “growth inhibition (GI)” value (in the test with Escherichia coli; with Klebsiella pneumoniae; in the test with Acinetobacter baumannii; with Pseudomonas aeruginosa; in [2]; in [3]) was “inactive” in each case. Besides, in the test with Mycobacteroides chelonae, the “growth inhibition (GI)” value was “inactive”.
For the compound `O=C(CN1C(=O)c2cccc3cccc(c23)C1=O)N1CCC(NC(=S)NC23CC4CC(CC(C4)C2)C3)CC1`, the values for the MIC (with Staphylococcus aureus; in test [1]) were 4 µg/mL (≈ 7.54 µM) and 32 µg/mL (≈ 60.3 µM), respectively. The “growth inhibition (GI)” value (in the test on Escherichia coli; in the test with Klebsiella pneumoniae; in the test on Acinetobacter baumannii; in the test on Pseudomonas aeruginosa; in [2]; in test [3]) was “inactive” throughout. Further, in the test on Mycobacteroides chelonae, the “growth inhibition (GI)” value was “inactive”.
Regarding `O=C1c2cccc3cccc(c23)C(=O)N1CCN1CCN(C(=S)NC2CC2)CC1`, the MIC (in the test with Staphylococcus aureus; in test [1]) was over 64 µg/mL throughout. Further, the “growth inhibition (GI)” value (in the test with Escherichia coli; with Klebsiella pneumoniae; in the test on Acinetobacter baumannii; in the test with Pseudomonas aeruginosa; in [2]; in test [3]) was “inactive” in each case. Also, the “growth inhibition (GI)” value in the test on Mycobacteroides chelonae was “inactive”.
Regarding `O=C(Nc1ccc(Cl)cc1)N1CCN(CCN2C(=O)c3cccc4cccc(c34)C2=O)CC1`, the MIC with Staphylococcus aureus was over 64 µg/mL; in test [1] it was 8 µg/mL (≈ 17.3 µM). The “growth inhibition (GI)” value (in the test with Escherichia coli; in the test with Klebsiella pneumoniae; with Acinetobacter baumannii; in the test on Pseudomonas aeruginosa; in test [2]; in test [3]) was “inactive” in each case. The “growth inhibition (GI)” value in the test on Mycobacteroides chelonae is “inactive”.
